Key:
[1] = molecular target: T1, S-adenosylmethionine decarboxylase proenzyme (Rattus norvegicus, UniProt P17708); assay: In vitro inhibitory activity against S-adenosyl-L-methionine decarboxylase using liver from rat in presence of 1 mM putrescine
T1 sequence (P17708 whole entry): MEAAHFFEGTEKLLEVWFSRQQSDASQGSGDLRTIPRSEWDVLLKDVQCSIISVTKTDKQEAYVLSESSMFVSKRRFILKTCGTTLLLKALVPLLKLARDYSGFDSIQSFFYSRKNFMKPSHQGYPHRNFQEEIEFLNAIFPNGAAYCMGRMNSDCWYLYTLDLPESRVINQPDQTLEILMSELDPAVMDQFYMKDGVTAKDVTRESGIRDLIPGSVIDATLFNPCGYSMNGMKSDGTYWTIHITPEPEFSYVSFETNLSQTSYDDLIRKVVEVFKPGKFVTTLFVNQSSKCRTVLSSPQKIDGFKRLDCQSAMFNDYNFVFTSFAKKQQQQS
Procedure, shortened: (§1)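 Enzyme source: liver of rats injected with MGBG·2HCl (80 mg/kg) 22 h before sacrifice. The extract was taken through a 10500g centrifugation and an (NH4)2SO4 precipitation. Decarboxylation of S-adenosyl-L-[carboxy-14C]methionine was measured as 14CO2 release, with or without 1 mM putrescine. Competitive inhibition was judged from Lineweaver-Burk plots, and Ki was read from Dixon plots.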

[2] = molecular target: T1, S-adenosylmethionine decarboxylase proenzyme; assay: In vitro inhibitory activity against S-adenosyl-L-methionine decarboxylase using liver from rat in absence of putrescine; procedure, shortened: as §1
[3] = molecular target: T2, S-adenosylmethionine decarboxylase proenzyme (Rattus norvegicus) (UniProt P17708); assay: Time required for the half inactivation of S-Adenosyl-L-methionine decarboxylase was determined with 0.2 mM of compound along with 1 mM NaBH3CN
T2 sequence (whole entry): T1 sequence (P17708 whole entry)
Procedure, shortened: (§2)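 The partly purified rat liver enzyme, from MGBG-treated rats, was incubated at 37 °C in 30 mM sodium phosphate pH 7.1 with 5 mM dithiothreitol and the stated additions. Aliquots were taken at intervals and assayed for remaining activity with S-adenosyl-L-[carboxy-14C]methionine. The half-inactivation time was obtained by a least-squares fit of the data points.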

[4] = molecular target: T2, S-adenosylmethionine decarboxylase proenzyme (Rattus norvegicus); assay: Time required for the half inactivation of S-Adenosyl-L-methionine decarboxylase was determined with 0.2 mM of compound; procedure, shortened: as §2
[5] = molecular target: T2, S-adenosylmethionine decarboxylase proenzyme (Rattus norvegicus); assay: Time required for the half inactivation of S-Adenosyl-L-methionine decarboxylase was determined with 0.2 mM of Compound along with 1 mM NaBH3CN; procedure, shortened: as §2
[6] = molecular target: T2, S-adenosylmethionine decarboxylase proenzyme (Rattus norvegicus); assay: Time required for the half inactivation of S-adenosyl-L-methionine decarboxylase with 1 mM of compound along with 0.05 mM of [5-(6-Amino-purin-9-yl)-3,4-dihydroxy-tetrahydro-furan-2-ylmethyl]-dimethyl-sulfonium; iodide; conditions: in the assay text read “0.2 mM of compound” for “1 mM of compound”; procedure, shortened: as §2
[7] = molecular target: T2, S-adenosylmethionine decarboxylase proenzyme (Rattus norvegicus); assay: Time required for the half inactivation of S-adenosyl-L-methionine decarboxylase was determined with 0.5 mM of compound
[8] = molecular target: T2, S-adenosylmethionine decarboxylase proenzyme (Rattus norvegicus); assay: Time required for the half inactivation of S-adenosyl-L-methionine decarboxylase with 0.5 mM of compound along with 0.05 mM of [5-(6-Amino-purin-9-yl)-3,4-dihydroxy-tetrahydro-furan-2-ylmethyl]-dimethyl-sulfonium; iodide; procedure, shortened: as §2

With `NCCNC[C@H]1OC(n2cnc3c(N)ncnc32)[C@H](O)[C@@H]1O` (some centres undefined) the Ki [1] was 70 µM and the Ki [2] was 540 µM.

`C[S+](C)C[C@H]1O[C@@H](n2cnc3c(N)ncnc32)[C@H](O)[C@@H]1O` was tested, and the Ki [1] was 2 µM and the Ki [2] was 20 µM.

`CN(CCC#N)C[C@H]1OC(n2cnc3c(N)ncnc32)[C@H](O)[C@@H]1O` (some centres undefined) gave a Ki [1] of 300 µM and a Ki [2] of 2800 µM.

`C[S+](CC[C@H](N)C(=O)[O-])C[C@H]1O[C@@H](n2cnc3c(N)ncnc32)[C@H](O)[C@@H]1O` (some centres undefined) [ADEMETIONINE] gave a Ki [1] of 60 µM, an Inactivation time [3] of 25 min and a Ki [2] of 300 µM. For the same compound, the Inactivation time [4] was 100 min.

Compound `C[S+](CCCN)C[C@H]1OC(n2cnc3c(N)ncnc32)[C@H](O)[C@@H]1O` (some centres undefined) has a Ki [1] of 3 µM, an Inactivation time [3] of 10 min and a Ki [2] of 40 µM. The Inactivation time [4] was 100 min.

Work on `NCCCNC[C@H]1OC(n2cnc3c(N)ncnc32)[C@H](O)[C@@H]1O` (some centres undefined) yielded a Ki [1] of 50 µM, an Inactivation time [5] of 25 min and an Inactivation time [4] of 250 min.

In the case of `CNCCCNC[C@H]1OC(n2cnc3c(N)ncnc32)[C@H](O)[C@@H]1O` (some centres undefined), the Ki [1] is reported as 600 µM.

`N=C(N)NC[C@H]1OC(n2cnc3c(N)ncnc32)[C@H](O)[C@@H]1O` (some centres undefined) showed a Ki [1] of 80 µM and a Ki [2] of 1000 µM.

`CN(CCCN)C[C@H]1OC(n2cnc3c(N)ncnc32)[C@H](O)[C@@H]1O` (some centres undefined) gave a Ki [1] of 60 µM, an Inactivation time [6] of 50 min and an Inactivation time [7] of 41 min. For the same compound, the Inactivation time [3] was 12 min, the Ki [2] was 380 µM and the Inactivation time [4] was 93 min. The Inactivation time [8] was 98 min.

Work on `NC[C@H]1O[C@@H](n2cnc3c(N)ncnc32)[C@H](O)[C@@H]1O` yielded a Ki [1] of 200 µM and a Ki [2] of 1700 µM.
